B1: tRNA (parent)
chain: GUUCCGUUGGCGUAAUGGUAACGCGUCUCCCUCCUAAGGAGAAGACUGCGGGUUCGAGUCCCGUACGGAACG

Variants of: B1
Assay: yeast fitness, log relative to wild type (ln ratio); higher = fitter; tRNA-Arg(CCU), competitive growth, 37 C, 1 M NaCl
Outline: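 Fitness is the natural log of each genotype's generations divided by the wild type's. Generations were derived as OD-scaled log2 output/input frequency from 125 bp paired-end Illumina counts, weighting replicates by inverse variance. Pools of the tRNA-Arg(CCU) variant library, on a HIS3 centromeric plasmid in BY4742 lacking the chromosomal gene, grew ~6.5 generations (~26.5 h) in SC-HIS 1M NaCl at 37 °C after 4 generations in SC-HIS at 30 °C.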

Variant	yeast fitness (ln)
GGUCCAUUGGCGUAAUGGUAACGCGUCUCCCUCCUAAGGAGAAGAUUGCGGGUUCGAGUCCCGUAAGGGGUG [U2G G6A C46U C66A A69G A70G C71U]	-0.193
GGUCCAUUGGCGUAAUGGUAACGCGUUUCCCUCCUAAGGAGAAGACUGCGGGUUCGAGUCCCGUAUGGAACG [U2G G6A C27U C66U]	-0.0928
GGUCCAUUGGCGUAAUGGUAACGCGUUUCCCUCCUAAGGAGAAGACUGCGGGUUCGAGUCCCGUAAGGAACG [U2G G6A C27U C66A]	-0.186
GGUCCAUUGGCGUAAUGGUAACGCGUUUCCCUCCUAAGGAGAAGAUUGCGGGUUCGAGUCCCGUAAGGAGUG [U2G G6A C27U C46U C66A A70G C71U]	-0.221
GGUCCAUUGGCGUAAUGGUAACGCGUUUCCCUCCUAAGGAGAAGACUGCGGGUUCGAGUCCCGUAAGGGGUG [U2G G6A C27U C66A A69G A70G C71U]	-0.249
GGUCCAUUGGCGUAAUGGUAACGCGUUUCCCUCCUAAGGAGAAGAUUGCGGGUUCGAGUCCCGUAAGGGUUG [U2G G6A C27U C46U C66A A69G A70U C71U]	-0.385
GGUCCAUUGGCGUAAUGGUAACGCGUUUCCCUCCUAAGGAGAAGACUGCGGGUUCGAGUCCCGUAUGGGACG [U2G G6A C27U C66U A69G]	-0.193
GGUCCAUUGGCGUAAUGGUAACGCGUUUCCCUCCUAAGGAGAAGACUGCGGGUUCGAGUCCCGUAAGGAUUG [U2G G6A C27U C66A A70U C71U]	-0.244
GGUCCAUUGGCGUAAUGGUAACGCGUUUCCCUCCUAAGGAGAAGAUUGCGGGUUCGAGUCCCGUAUGGAUUG [U2G G6A C27U C46U C66U A70U C71U]	-0.158
GGUCCAUUGGCGUAAUGGUAACGCGUUUCCCUCCUAAGGAGAAGAUUGCGGGUUCGAGUCCCGUAUGGGGUG [U2G G6A C27U C46U C66U A69G A70G C71U]	-0.216
GGUCCAUUGGCGUAAUGGUAACGCGUCUCCCUCCUAAGGAGAAGAUUGCGGGUUCGAGUCCCGUACGGAGCG [U2G G6A C46U A70G]	-0.0796
GGUCCAUUGGCGUAAUGGUAACGCGUCUCCCUCCUAAGGAGAAGAUUGCGGGUUCGAGUCCCGUACGGAUCG [U2G G6A C46U A70U]	0.00257
GGUCCAUUGGCGUAAUGGUAACGCGUUUCCCUCCUAAGGAGAAGACUGCGGGUUCGAGUCCCGUAUGGGAUG [U2G G6A C27U C66U A69G C71U]	-0.409
GGUCCAUUGGCGUAAUGGUAACGCGUUUCCCUCCUAAGGAGAAGACUGCGGGUUCGAGUCCCGUAUGGAUUG [U2G G6A C27U C66U A70U C71U]	-0.364
GGUCCAUUGGCGUAAUGGUAACGCGUUUCCCUCCUAAGGAGAAGAUUGCGGGUUCGAGUCCCGUAAGGGGUG [U2G G6A C27U C46U C66A A69G A70G C71U]	-0.251
GGUCCAUUGGCGUAAUGGUAACGCGUUUCCCUCCUAAGGAGAAGACUGCGGGUUCGAGUCCCGUAAGGAGUG [U2G G6A C27U C66A A70G C71U]	-0.149
GGUCCAUUGGCGUAAUGGUAACGCGUUUCCCUCCUAAGGAGAAGAUUGCGGGUUCGAGUCCCGUAUGGGACG [U2G G6A C27U C46U C66U A69G]	-0.215
GGUCCAUUGGCGUAAUGGUAACGCGUUUCCCUCCUAAGGAGAAGAUUGCGGGUUCGAGUCCCGUACGGAGUG [U2G G6A C27U C46U A70G C71U]	-0.207
GGUCCAUUGGCGUAAUGGUAACGCGUUUCCCUCCUAAGGAGAAGAUUGCGGGUUCGAGUCCCGUAUGGAGUG [U2G G6A C27U C46U C66U A70G C71U]	-0.165

Variant	yeast fitness (ln)
GGUCCAUUGGCGUAAUGGUAACGCGUCUCCCUCCUAAGGAGAAGAUUGCGGGUUCGAGUCCCGUAAGGGUUG [U2G G6A C46U C66A A69G A70U C71U]	-0.382
GGUCCAUUGGCGUAAUGGUAACGCGUUUCCCUCCUAAGGAGAAGACUGCGGGUUCGAGUCCCGUAUGGGUUG [U2G G6A C27U C66U A69G A70U C71U]	-0.4
GGUCCAUUGGCGUAAUGGUAACGCGUUUCCCUCCUAAGGAGAAGAUUGCGGGUUCGAGUCCCGUAAGGAUCG [U2G G6A C27U C46U C66A A70U]	-0.134
GGUCCAUUGGCGUAAUGGUAACGCGUUUCCCUCCUAAGGAGAAGAUUGCGGGUUCGAGUCCCGUAAGGAGCG [U2G G6A C27U C46U C66A A70G]	-0.16
GGUCCAUUGGCGUAAUGGUAACGCGUUUCCCUCCUAAGGAGAAGACUGCGGGUUCGAGUCCCGUAUGGGUCG [U2G G6A C27U C66U A69G A70U]	-0.0719
GGUCCAUUGGCGUAAUGGUAACGCGUUUCCCUCCUAAGGAGAAGACUGCGGGUUCGAGUCCCGUAUGGGGCG [U2G G6A C27U C66U A69G A70G]	-0.243
GGUCCAUUGGCGUAAUGGUAACGCGUUUCCCUCCUAAGGAGAAGAUUGCGGGUUCGAGUCCCGUAAGGAUUG [U2G G6A C27U C46U C66A A70U C71U]	-0.167
GGUCCAUUGGCGUAAUGGUAACGCGUUUCCCUCCUAAGGAGAAGAUUGCGGGUUCGAGUCCCGUAAGGAACG [U2G G6A C27U C46U C66A]	-0.0567
GGUCCAUUGGCGUAAUGGUAACGCGUUUCCCUCCUAAGGAGAAGAUUGCGGGUUCGAGUCCCGUAUGGAACG [U2G G6A C27U C46U C66U]	-0.206
GGUCCAUUGGCGUAAUGGUAACGCGUCUCCCUCCUAAGGAGAAGAUUGCGGGUUCGAGUCCCGUACGGGUUG [U2G G6A C46U A69G A70U C71U]	-0.272
GGUCCAUUGGCGUAAUGGUAACGCGUUUCCCUCCUAAGGAGAAGAUUGCGGGUUCGAGUCCCGUACGGAAUG [U2G G6A C27U C46U C71U]	-0.128
GGUCCAUUGGCGUAAUGGUAACGCGUUUCCCUCCUAAGGAGAAGAUUGCGGGUUCGAGUCCCGUAAGGAAUG [U2G G6A C27U C46U C66A C71U]	-0.213
GGUCCAUUGGCGUAAUGGUAACGCGUCUCCCUCCUAAGGAGAAGAUUGCGGGUUCGAGUCCCGUAUGGGUCG [U2G G6A C46U C66U A69G A70U]	-0.00305
GGUCCAUUGGCGUAAUGGUAACGCGUCUCCCUCCUAAGGAGAAGAUUGCGGGUUCGAGUCCCGUAUGGGGCG [U2G G6A C46U C66U A69G A70G]	-0.442
GGUCCAUUGGCGUAAUGGUAACGCGUUUCCCUCCUAAGGAGAAGAUUGCGGGUUCGAGUCCCGUAUGGAUCG [U2G G6A C27U C46U C66U A70U]	-0.01
GGUCCAUUGGCGUAAUGGUAACGCGUUUCCCUCCUAAGGAGAAGAUUGCGGGUUCGAGUCCCGUAUGGAGCG [U2G G6A C27U C46U C66U A70G]	-0.364
GGUCCAUUGGCGUAAUGGUAACGCGUUUCCCUCCUAAGGAGAAGAUUGCGGGUUCGAGUCCCGUAAGGGAUG [U2G G6A C27U C46U C66A A69G C71U]	-0.325
GGUCCAUUGGCGUAAUGGUAACGCGUUUCCCUCCUAAGGAGAAGAUUGCGGGUUCGAGUCCCGUAUGGGGCG [U2G G6A C27U C46U C66U A69G A70G]	-0.199
GGUCCAUUGGCGUAAUGGUAACGCGUUUCCCUCCUAAGGAGAAGAUUGCGGGUUCGAGUCCCGUAUGGGUCG [U2G G6A C27U C46U C66U A69G A70U]	-0.0313

From the RNAGym collection of RNA variant scans (doi:10.1038/s41586-018-0170-7)
